Columns and labels:
[1] = (§1) Binding affinity to human plasma alpha-thrombin exosite-2 using spectrozyme TH as substrate after overnight incubation at 25 degC by spectrophotometric analysis in presence of 6.5 uM gamma'-fibrinogen peptide; assay type: cell-free
Homo sapiens [2] = species on record: Homo sapiens; assay: as §1; assay type: cell-free
[3] = (§2) Binding affinity to human plasma alpha-thrombin exosite-2 using spectrozyme TH as substrate after overnight incubation at 25 degC by spectrophotometric analysis in presence of 0.2 uM gamma'-fibrinogen peptide; assay type: cell-free
Homo sapiens [4] = species on record: Homo sapiens; assay: as §2; assay type: cell-free
[5] = (§3) Binding affinity to human plasma alpha-thrombin exosite-2 using spectrozyme TH as substrate after overnight incubation at 25 degC by spectrophotometric analysis in presence of 25 uM unfractionated heparin; assay type: cell-free
Homo sapiens [6] = species on record: Homo sapiens; assay: as §3; assay type: cell-free
[7] = (§4) Binding affinity to human plasma alpha-thrombin exosite-2 using spectrozyme TH as substrate after overnight incubation at 25 degC by spectrophotometric analysis in presence of 12.8 uM unfractionated heparin; assay type: cell-free
Homo sapiens [8] = species on record: Homo sapiens; assay: as §4; assay type: cell-free
[9] = (§5) Binding affinity to human plasma alpha-thrombin exosite-2 using spectrozyme TH as substrate after overnight incubation at 25 degC by spectrophotometric analysis in presence of 4.2 uM unfractionated heparin; assay type: cell-free
Homo sapiens [10] = species on record: Homo sapiens; assay: as §5; assay type: cell-free
[11] = (§6) Binding affinity to human plasma alpha-thrombin exosite-1 using spectrozyme TH as substrate after overnight incubation at 25 degC by spectrophotometric analysis in presence of 5 nM hirugen peptide; assay type: cell-free
Homo sapiens [12] = species on record: Homo sapiens; assay: as §6; assay type: cell-free
[13] = (§7) Binding affinity to human plasma alpha-thrombin exosite-1 using spectrozyme TH as substrate after overnight incubation at 25 degC by spectrophotometric analysis in presence of 3 nM hirugen peptide; assay type: cell-free
Homo sapiens [14] = species on record: Homo sapiens; assay: as §7; assay type: cell-free
Homo sapiens [15] = species on record: Homo sapiens; assay: Selectivity ratio of IC50 for recombinant human thrombin R233A mutant to IC50 for wild type recombinant human thrombin
Method in brief: (§8)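 BHK-expressed, HPC4 immunoaffinity-purified thrombins, activated from prothrombin form. Active-site concentration from amidolysis and antithrombin titration. Enzyme (1.5−7.5 nM final) incubated overnight at 25 °C with inhibitor in Tris pH 7.4 buffer in coated cuvettes. Residual activity from S2238 initial rate at A405, using at least 9−10 points. Logistic fit gives IC50. Ratio is mutant IC50 over wild-type IC50.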

[16] = Inhibition of recombinant human thrombin R93A mutant expressed in BHK cells using S2238 as substrate after overnight incubation at 25 degC; method in brief: as §8
[17] = Inhibition of recombinant human thrombin R101A mutant expressed in BHK cells using S2238 as substrate after overnight incubation at 25 degC; method in brief: as §8
[18] = Inhibition of recombinant human thrombin K240A mutant expressed in BHK cells using S2238 as substrate after overnight incubation at 25 degC; method in brief: as §8
Plasma = assay: Anticoagulant activity in human plasma assessed as increase in prothrombin time at 568 uM after 30 secs by fibrometric analysis relative to control; assay type: functional
Method in brief: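 Citrated human plasma, one-stage recalcification, fibrometer read-out. APTT: 90 μL plasma + 10 μL inhibitor or vehicle + prewarmed 0.2% ellagic acid, 4 min, then 25 mM CaCl2 (37 °C). PT: inhibitor + plasma 30 s at 37 °C, then prewarmed thromboplastin. Duplicates. Quadratic trend line fit gives concentration doubling clotting time versus vehicle blank.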

Homo sapiens [19] = species on record: Homo sapiens; assay: Inhibition of human plasma alpha-thrombin assessed as spectrozyme TH hydrolysis at 1 to 900 uM preincubated for 10 mins by spectrophotometric analysis relative to control; assay type: cell-free
Method in brief: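 Human plasma α-thrombin (5 nM final) with inhibitor (1−900 μM final) in 20 mM Tris-HCl pH 7.4, 100 mM NaCl, 2.5 mM CaCl2, 0.1% PEG8000, PEG20000-coated cuvettes, 10 min. Spectrozyme TH then added (30 μM final). Initial rate from A405 increase. Residual activity fitted by logistic equation with floating Hill slope, Y0, YM to give IC50.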

IC50 [1]: 1300 nM
pIC50(app) (Homo sapiens [2]): 5.88
IC50 [3]: 1200 nM
pIC50(app) (Homo sapiens [4]): 5.94
IC50 [5]: 3800 nM
pIC50(app) (Homo sapiens [6]): 5.42
IC50 [7]: 2100 nM
pIC50(app) (Homo sapiens [8]): 5.68
IC50 [9]: 1000 nM
pIC50(app) (Homo sapiens [10]): 6
IC50 [11]: 800 nM
pIC50(app) (Homo sapiens [12]): 6.1
IC50 [13]: 900 nM
pIC50(app) (Homo sapiens [14]): 6.07
Ratio IC50 (Homo sapiens [15]): 3.8
IC50 [16]: 190 nM
pIC50 [16]: 6.73
IC50 [17]: 390 nM
pIC50 [17]: 6.41
IC50 [18]: 270 nM
pIC50 [18]: 6.57
Efficacy (Homo sapiens [19]): 80%
Structure (SMILES): CCOC(=O)c1c(C)oc2cc(OC)c(OCc3oc4cc(OC)c(OCc5oc6cc(OC)c(OS(=O)(=O)[O-])cc6c5C(=O)OCC)cc4c3C(=O)OCC)cc12.[Na+]
fold change (FC) (Plasma): 2

Source: ChEMBL document CHEMBL2396594, “Designing allosteric regulators of thrombin. Exosite 2 features multiple subsites that can be targeted by sulfated small molecules for inducing inhibition” (J Med Chem, 2013)
